Measurements taken from ChEMBL document CHEMBL3124841, “Discovery of vinyl sulfones as a novel class of neuroprotective agents toward Parkinson's disease therapy” (J Med Chem, 2014).
Active and inactive are the calls of the source. No cut-off for these calls is given here.

Key:
[1] = molecular target: T1, Nuclear factor erythroid 2-related factor 2 (Mus musculus) (UniProt Q60795); assay: Induction of Nrf2-dependent GCLM gene expression in mouse CATH.a cells at 10 uM after 6 hrs by RT-PCR analysis relative to control; assay type: cell-based
T1 sequence (whole entry): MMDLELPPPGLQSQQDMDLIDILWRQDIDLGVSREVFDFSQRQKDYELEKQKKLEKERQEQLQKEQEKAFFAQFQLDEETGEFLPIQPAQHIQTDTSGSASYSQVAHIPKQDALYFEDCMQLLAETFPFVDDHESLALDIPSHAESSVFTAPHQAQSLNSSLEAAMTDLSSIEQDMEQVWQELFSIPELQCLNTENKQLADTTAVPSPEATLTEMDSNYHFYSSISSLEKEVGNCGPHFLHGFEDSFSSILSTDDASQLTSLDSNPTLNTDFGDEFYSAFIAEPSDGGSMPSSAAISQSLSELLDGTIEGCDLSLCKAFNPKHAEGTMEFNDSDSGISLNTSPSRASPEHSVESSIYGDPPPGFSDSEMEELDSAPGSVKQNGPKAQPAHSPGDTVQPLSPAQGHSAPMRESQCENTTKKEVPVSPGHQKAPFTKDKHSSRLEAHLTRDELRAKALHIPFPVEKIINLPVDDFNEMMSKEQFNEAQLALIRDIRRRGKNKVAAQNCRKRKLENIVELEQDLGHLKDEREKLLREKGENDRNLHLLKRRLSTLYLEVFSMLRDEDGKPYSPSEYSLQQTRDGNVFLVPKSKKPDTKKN
Method in brief: (§1)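 CATH.a cells grown in RPMI 1640 with 8% horse serum and 4% FBS, exposed to graded concentrations for 6 h. mRNA analysed by RT-PCR with gene-specific primers, products run on 1% agarose gel, band densitometry normalized to GAPDH. At least duplicate cultures; fold induction versus untreated control ± SEM.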

[2] = molecular target: T1, Nuclear factor erythroid 2-related factor 2 (Mus musculus); assay: Induction of Nrf2-dependent GCLM gene expression in mouse CATH.a cells at 2 uM after 6 hrs by RT-PCR analysis relative to control; assay type: cell-based; method in brief: as §1
[3] = molecular target: T1, Nuclear factor erythroid 2-related factor 2 (Mus musculus); assay: Induction of Nrf2-dependent HO1 protein expression in mouse CATH.a cells at 1 to 10 uM after 24 hrs by western blot analysis relative to control; assay type: cell-based
Method in brief: (§2)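 Cells (CATH.a) exposed to graded concentrations for 24 h, lysed in RIPA buffer with protease inhibitors. Equal protein separated on 10% SDS gel, blotted; primary antibodies overnight at 4 °C, HRP secondary, chemiluminescence. Densitometry normalized to β-actin. At least duplicate cultures, fold of untreated control ± SEM.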

[4] = molecular target: T1, Nuclear factor erythroid 2-related factor 2 (Mus musculus); assay: Induction of Nrf2-dependent NQO1 protein expression in mouse CATH.a cells at 10 uM after 24 hrs by western blot analysis relative to control; assay type: cell-based; method in brief: as §2
[5] = molecular target: T1, Nuclear factor erythroid 2-related factor 2 (Mus musculus); assay: Induction of Nrf2-dependent NQO1 gene expression in mouse CATH.a cells after 6 hrs by RT-PCR analysis; assay type: cell-based; method in brief: as §1
Mus musculus [6] = assay: Effect on DAergic neurons in C57Bl/6 mouse SN at 10 mg/kg/day, po for 3 days by immunohistochemistry; assay type: ADME, organism-based; set-up: route oral; details: in vivo, 72 h
Method in brief: (§3)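 Male C57Bl/6 mice (23−25 g, n = 10/group) dosed orally at 10 mg/kg/day for 3 days, vehicle N-methyl-2-pyrrolidone and 20% Tween 80 in saline. MPTP 4 × 20 mg/kg ip 2 h apart, starting 24 h after first oral dose. Perfusion-fixed 7 days after first MPTP; TH immunostaining, nigral cells counted and striatal fibers densitometered on five sections each, 80 μm apart. Expressed as % vehicle control ± SEM.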

Mus musculus [7] = assay: Inhibition of motor deficits in MPTP-induced C57Bl/6 mouse parkinson's disease model assessed as number of successful steps taken on the apparatus at 10 mg/kg/day, po for 3 days administered first dose at 24 hrs prior to first injection of 4X 20 mg/kg, ip MPTP challenge by vertical grid test (reference value: 75.4 +/-6.2%); assay type: functional; set-up: scale not given: the % may be the effect or the level left
Mus musculus [8] = assay: (§4) Inhibition of motor deficits in MPTP-induced C57Bl/6 mouse parkinson's disease model assessed as time taken to climb down at 10 mg/kg/day, po for 3 days administered first dose at 24 hrs prior to first injection of 4X 20 mg/kg, ip MPTP challenge by vertical grid test (reference value: 22.4 +/-3.9 s); assay type: functional
Mus musculus [9] = assay: as §4, with “turn around” for “climb down”, “12.4 +/-1.8” for “22.4 +/-3.9”; assay type: functional
Mus musculus [10] = assay: Inhibition of motor deficits in MPTP-induced C57Bl/6 mouse parkinson's disease model assessed as improvement in postural balance at 10 mg/kg/day, po for 3 days administered first dose at 24 hrs prior to first injection of 4X 20 mg/kg, ip MPTP challenge measured 6 days after last MPTP injection by hind-limb test; assay type: functional, organism-based
Method in brief: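 C57Bl/6 males (n = 10/group), 10 mg/kg/day po for 3 days in N-methyl-2-pyrrolidone/20% Tween 80 saline. MPTP 4 × 20 mg/kg ip at 2 h intervals, begun 24 h after first dose. Six days after last MPTP injection, mice suspended by tail and hindlimb position scored 0−4. Mean ± SEM.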

Mus musculus [11] = assay: Neuroprotective activity against MPTP-induced neurodegeneration in C57Bl/6 mouse parkinson's disease model assessed as increase in DAergic fibers in striatum at 10 mg/kg/day, po for 3 days administered first dose at 24 hrs prior to first injection of 4X 20 mg/kg, ip MPTP challenge measured 7 days after first MPTP injection by immunohistochemistry; assay type: functional, organism-based; method in brief: as §3
[12] = Cytotoxicity against mouse CATH.a cells assessed as cell viability at 0.1 to 2 uM after 72 hrs by ATP assay; assay type: cell-based
Method in brief: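 CATH.a cells seeded at 2.4 × 10⁴ cells/well, exposed to the agent alone for 72 h. Viability read as cellular ATP by CellTiter-Glo luminescence (2 min lysis, 10 min room temperature, 1 min read). At least duplicate cultures, percent of untreated control ± SEM.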

[13] = molecular target: T1, Nuclear factor erythroid 2-related factor 2 (Mus musculus); assay: Induction of Nrf2-dependent GCLC protein expression in mouse CATH.a cells at 0.1 uM after 24 hrs by western blot analysis; assay type: cell-based; method in brief: as §2
[14] = molecular target: T1, Nuclear factor erythroid 2-related factor 2 (Mus musculus); assay: Induction of Nrf2-dependent GCLM protein expression in mouse CATH.a cells at 0.1 uM after 24 hrs by western blot analysis; assay type: cell-based; method in brief: as §2
[15] = molecular target: T1, Nuclear factor erythroid 2-related factor 2 (Mus musculus); assay: Induction of Nrf2-dependent NQO1 protein expression in mouse CATH.a cells at 0.1 uM after 24 hrs by western blot analysis; assay type: cell-based; method in brief: as §2
Mus musculus [16] = species on record: Mus musculus; assay: Neuroprotection against BH4-induced mouse CATH.a cell death assessed as cell viability at 0.1 uM treated for 20 hrs prior to BH4 challenge for 24 hrs by LDH activity assay; assay type: functional
Method in brief: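 CATH.a cells at 2.4 × 10⁴/well given graded concentrations for 20 h, then 200 μM BH4 for an additional 24 h. Medium LDH activity from NADH oxidation with pyruvate, pH 7.4, read at 340 nm over 5 min. At least duplicate cultures, % untreated control ± SEM, compared against BH4-treated group.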

[17] = molecular target: T1, Nuclear factor erythroid 2-related factor 2 (Mus musculus); assay: Induction of Nrf2-dependent GCLC protein expression in mouse CATH.a cells after 24 hrs by western blot analysis; assay type: cell-based; method in brief: as §2
[18] = molecular target: T1, Nuclear factor erythroid 2-related factor 2 (Mus musculus); assay: Induction of Nrf2-dependent GCLM protein expression in mouse CATH.a cells after 24 hrs by western blot analysis; assay type: cell-based; method in brief: as §2
[19] = molecular target: T1, Nuclear factor erythroid 2-related factor 2 (Mus musculus); assay: Induction of Nrf2-dependent GCLC gene expression in mouse CATH.a cells at 10 uM after 6 hrs by RT-PCR analysis relative to control; assay type: cell-based; method in brief: as §1

For `COc1ccccc1S(=O)(=O)/C=C/c1ccccc1Cl`, the fold change (FC) [1] was 2.56, the fold change (FC) [2] was 1.43 and the fold change (FC) [3] was 3. For the same molecule, the fold change (FC) [4] was 4.43, the Activity [5] was “Dose-dependent effect” and the Activity (Mus musculus [6]) was “Non-toxic”. It also gave an Activity (Mus musculus [7]) of 96.9%, a Time (Mus musculus [8]) of 6.3 s and a Time (Mus musculus [9]) of 4 s. For the same molecule, the inhibition (Mus musculus [10]) was “Active”, the Activity (Mus musculus [11]) was “Active” and the Activity [12] was “Non-toxic”. For the same molecule, the Activity [13] was “inactive”, the Activity [14] was “inactive” and the Activity [15] was “inactive”. The Activity (Mus musculus [16]) was “Active”, the Activity [17] was “Dose-dependent effect” and the Activity [18] was “Dose-dependent effect”. For the same molecule, the fold change (FC) [19] was 2.64.
